Measured values collected from several papers.
Observed: cell growth or viability

| Compound | cell line | assay | setting | IC50 |
| --- | --- | --- | --- | --- |
| COc1cccc2c1C(=O)c1c(O)c3c(c(O)c1C2=O)C[C@@](O)(C(=O)CO)C[C@@H]3O[C@H]1C[C@H](N)[C@H](O)[C@H](C)O1 | ACHN | MTT | 24 h | 36100 nM |
| CN1C(=O)CCC(N2C(=O)c3cc4c(cc3C2=O)CN(CCCCCCCC(=O)N2CCC(C(=O)Nc3ncc(SCc5ncc(C(C)(C)C)o5)s3)CC2)C4)C1=O (stereo not drawn) | TC-71 | MTT | 72 h | > 1000 nM |
| Cc1cc2c(C(N)=O)cccc2n1-c1nc(NCc2ccccc2)c2c(n1)NC(C)CC2 (stereo not drawn) | RPMI-8226 | ATP luminescence | 72 h | 1300 nM |
| O=C(O)c1ccc(NCc2cccc(O)c2)cc1 | NCI-H69 | resazurin | 72 h | > 100000 nM |
| CONC(=O)c1cccc2c1cc(C)n2-c1nc2c(c(NCc3ccccc3)n1)CCCN2 | RPMI-8226 | ATP luminescence | 72 h | 500 nM |
| COc1cccc(CNc2ccc(C(=O)O)cc2)c1OC | NCI-H69 | resazurin | 72 h | > 100000 nM |
| Cc1cc2c(C(N)=O)cccc2n1-c1nc2c(c(NCc3cccc(O)c3)n1)CCCN2 | RPMI-8226 | ATP luminescence | 72 h | 300 nM |
| CC(C)(C)c1cnc(CSc2cnc(NC(=O)C3CCN(CC(=O)NCCOCCOCCOCCNc4cccc5c4C(=O)N(C4CCC(=O)NC4=O)C5=O)CC3)s2)o1 (stereo not drawn) | TC-71 | MTT | 72 h | 21.6 nM |
| O=C(O)c1ccc(NCc2ccc(Br)cc2)cc1 | NCI-H69 | resazurin | 72 h | > 100000 nM |
| CC(C)(C)c1cnc(CSc2cnc(NC(=O)C3CCN(C(=O)CCCCCN4Cc5cc6c(cc5C4)C(=O)N(C4CCC(=O)NC4=O)C6=O)CC3)s2)o1 (stereo not drawn) | TC-71 | MTT | 72 h | 4.71 nM |
| COc1ccc2c(c1)OC1=C(C(=O)CC(C)(C)C1)C2c1c(C(=O)O)[nH]c2ccccc12 (stereo not drawn) | 3T3-L1 | MTT | 72 h | 24.5 µg/mL |
| CC(C)(C)c1cnc(CSc2cnc(NC(=O)C3CCN(C(=O)CCCCCCN4Cc5cc6c(cc5C4)C(=O)N(C4CCC(=O)NC4=O)C6=O)CC3)s2)o1 (stereo not drawn) | TC-71 | MTT | 72 h | 9.58 nM |
| COc1ccc(CNc2ccc(C(=O)O)cc2)cc1OC | NCI-H69 | resazurin | 72 h | > 100000 nM |
| Cc1cc2c(C(N)=O)cccc2n1-c1nc2c(c(NCc3cccnc3)n1)CCCN2 | RPMI-8226 | ATP luminescence | 72 h | 2000 nM |
| O=C(O)c1ccc(NCc2cccc([N+](=O)[O-])c2)cc1 | NCI-H69 | resazurin | 72 h | > 100000 nM |
| Cc1cc2c(C(N)=O)cncc2n1-c1nc2c(c(NCc3ccccc3)n1)CCCN2 | RPMI-8226 | ATP luminescence | 72 h | 2900 nM |
| C=CCn1c(=O)c2cnc(Nc3ccc(N4CCN(C)CC4)cc3)nc2n1-c1ccc2c(n1)[C@@](O)(CC)CC2 | OVCAR-3 | ATP luminescence | 72 h | 295 nM |
| CC(C)(C)c1cnc(CSc2cnc(NC(=O)C3CCN(C(=O)CCOCCCN4Cc5cc6c(cc5C4)C(=O)N(C4CCC(=O)NC4=O)C6=O)CC3)s2)o1 (stereo not drawn) | TC-71 | MTT | 72 h | 16.9 nM |
| O=C(O)c1ccc(NCc2ccccc2)cc1 | NCI-H69 | resazurin | 72 h | > 100000 nM |
| CC(C)(C)c1cnc(CSc2cnc(NC(=O)C3CCN(C(=O)CCCCCCCCCCCN4Cc5cc6c(cc5C4)C(=O)N(C4CCC(=O)NC4=O)C6=O)CC3)s2)o1 (stereo not drawn) | TC-71 | MTT | 72 h | 79.9 nM |
| CONC(=O)Cc1c(C)n(-c2nc3c(c(NCc4ccccc4)n2)CCCN3)c2ccccc12 | RPMI-8226 | ATP luminescence | 72 h | 8000 nM |
